{
  "source": "ChEMBL document CHEMBL1121844",
  "about": "“Synthesis and preliminary antitumor evaluation of 5-iminodoxorubicin” (1981)",
  "assay_type_in_all_cases": "functional",
  "key": {"L1210 [1]": {"tested_on": "L1210", "test": "Dose required to inhibit the DNA synthesis in leukemia L1210 cells", "settings": "Mus musculus, read-out: ED50 (the source's name)"}, "L1210 [2]": {"tested_on": "L1210", "test": "Dose required to inhibit the RNA synthesis in leukemia L1210 cells", "settings": "Mus musculus, read-out: ED50 (the source's name)"}, "Mus musculus [3]": {"tested_on": "Mus musculus", "test": "Compound was evaluated for antitumor activity in mice injected intraperitoneal with leukemia P-388 cells, treated on days 5, 9, and 13th day at 6.25 mg/kg", "outline": "(§1)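 Mice received leukemia P-388 cells intraperitoneally on day 0. The specified dose was then given ip on days 5, 9 and 13. Read-out was % T/C, the survival time of treated mice relative to untreated controls. A T/C of 120% or more was defined as active.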"}, "Mus musculus [4]": {"tested_on": "Mus musculus", "test": "Compound was evaluated for antitumor activity in mice injected intraperitoneal with leukemia P-388 cells, treated on days 5, 9, and 13 th day at 50 mg/kg", "outline": "as §1"}, "Mus musculus [5]": {"tested_on": "Mus musculus", "test": "Compound was evaluated for antitumor activity in mice injected intraperitoneal with leukemia P-388 cells, treated on days 5, 9, and 13th day at 12.5 mg/kg", "outline": "as §1"}, "Mus musculus [6]": {"tested_on": "Mus musculus", "test": "Compound was evaluated for antitumor activity in mice injected intraperitoneal with leukemia P-388 cells, treated on days 5, 9, and 13th day at 25 mg/kg", "outline": "as §1"}, "Rattus norvegicus": {"organism": "Rattus norvegicus", "test": "Compound was evaluated for augmentation of rat liver microsomal oxygen consumption relative to doxorubicin"}, "Nucleic Acid": {"tested_on": "Nucleic Acid", "test": "Thermal denaturation for stabilization of helical DNA by the compound"}, "Mus musculus [7]": {"tested_on": "Mus musculus", "test": "Compound was evaluated for antitumor activity in mice injected intraperitoneal with leukemia P-388 cells, treated on days 5, 9, and 13 th day at 1 mg/kg", "outline": "as §1"}, "Mus musculus [8]": {"tested_on": "Mus musculus", "test": "Compound was evaluated for antitumor activity in mice injected intraperitoneal with leukemia P-388 cells, treated on days 5, 9, and 13 th day at 2 mg/kg", "outline": "as §1"}, "Mus musculus [9]": {"tested_on": "Mus musculus", "test": "Compound was evaluated for antitumor activity in mice injected intraperitoneal with leukemia P-388 cells, treated on days 5, 9, and 13 th day at 4 mg/kg", "outline": "as §1"}, "Mus musculus [10]": {"tested_on": "Mus musculus", "test": "Compound was evaluated for antitumor activity in mice injected intraperitoneal with leukemia P-388 cells, treated on days 5, 9, and 13 th day at 8 mg/kg", "outline": "as §1"}, "Mus musculus [11]": {"tested_on": "Mus musculus", "test": "Compound was evaluated for antitumor activity in mice injected intraperitoneal with leukemia P-388 cells, treated on days 5, 9, and 13 th day at 16 mg/kg", "outline": "as §1"}, "Mus musculus [12]": {"tested_on": "Mus musculus", "test": "Compound was evaluated for antitumor activity in mice injected intraperitoneal with leukemia P-388 cells, treated on days 5, 9, and 13th day at 4 mg/kg", "outline": "as §1"}, "Mus musculus [13]": {"tested_on": "Mus musculus", "test": "Compound was evaluated for antitumor activity in mice injected intraperitoneal with leukemia P-388 cells, treated on days 5, 9, and 13th day at 8 mg/kg", "outline": "as §1"}, "Mus musculus [14]": {"tested_on": "Mus musculus", "test": "Compound was evaluated for antitumor activity in mice injected intraperitoneal with leukemia P-388 cells, treated on days 5, 9, and 13th day at 2 mg/kg", "outline": "as §1"}, "Mus musculus [15]": {"tested_on": "Mus musculus", "test": "Compound was evaluated for antitumor activity in mice injected intraperitoneal with leukemia P-388 cells, treated on days 5, 9, and 13th day at 5.4 mg/kg", "outline": "as §1"}, "Mus musculus [16]": {"tested_on": "Mus musculus", "test": "Compound was evaluated for antitumor activity in mice injected intraperitoneal with leukemia P-388 cells, treated on days 5, 9, and 13th day at 5.76 mg/kg", "outline": "as §1"}, "Mus musculus [17]": {"tested_on": "Mus musculus", "test": "Compound was evaluated for antitumor activity in mice injected intraperitoneal with leukemia P-388 cells, treated on days 5, 9, and 13th day at 6 mg/kg", "outline": "as §1"}, "Mus musculus [18]": {"tested_on": "Mus musculus", "test": "Compound was evaluated for antitumor activity in mice injected intraperitoneal with leukemia P-388 cells, treated on days 5, 9, and 13th day at 9.6 mg/kg", "outline": "as §1"}, "Mus musculus [19]": {"tested_on": "Mus musculus", "test": "Compound was evaluated for antitumor activity in mice injected intraperitoneal with leukemia P-388 cells, treated on days 5, 9, and 13th day at 9 mg/kg", "outline": "as §1"}, "Mus musculus [20]": {"tested_on": "Mus musculus", "test": "Compound was evaluated for antitumor activity in mice injected intraperitoneal with leukemia P-388 cells, treated on days 5, 9, and 13 th day at 24 mg/kg", "outline": "as §1"}, "Mus musculus [21]": {"tested_on": "Mus musculus", "test": "Compound was evaluated for antitumor activity in mice injected intraperitoneal with leukemia P-388 cells, treated on days 5, 9, and 13th day at 1.5 mg/kg", "outline": "as §1"}, "Mus musculus [22]": {"tested_on": "Mus musculus", "test": "Compound was evaluated for antitumor activity in mice injected intraperitoneal with leukemia P-388 cells, treated on days 5, 9, and 13th day at 1.94 mg/kg", "outline": "as §1"}, "Mus musculus [23]": {"tested_on": "Mus musculus", "test": "Compound was evaluated for antitumor activity in mice injected intraperitoneal with leukemia P-388 cells, treated on days 5, 9, and 13th day at 12 mg/kg", "outline": "as §1"}, "Mus musculus [24]": {"tested_on": "Mus musculus", "test": "Compound was evaluated for antitumor activity in mice injected intraperitoneal with leukemia P-388 cells, treated on days 5, 9, and 13th day at 16 mg/kg", "outline": "as §1"}, "Mus musculus [25]": {"tested_on": "Mus musculus", "test": "Compound was evaluated for antitumor activity in mice injected intraperitoneal with leukemia P-388 cells, treated on days 5, 9, and 13th day at 3.24 mg/kg", "outline": "as §1"}, "Mus musculus [26]": {"tested_on": "Mus musculus", "test": "Compound was evaluated for antitumor activity in mice injected intraperitoneal with leukemia P-388 cells, treated on days 5, 9, and 13th day at 3.46 mg/kg", "outline": "as §1"}, "Mus musculus [27]": {"tested_on": "Mus musculus", "test": "Compound was evaluated for antitumor activity in mice injected intraperitoneal with leukemia P-388 cells, treated on days 5, 9, and 13th day at 3 mg/kg", "outline": "as §1"}},
  "data": [
    {"smiles": "COc1cccc2c1C(=N)c1c(O)c3c(c(O)c1C2=O)C[C@@](O)(C(=O)CO)C[C@@H]3OC1CC(N)C(O)C(C)O1.Cl", "note": "(stereo partly specified)", "values": [
      {"measurement": "EC50", "setting": "L1210 [1]", "value": 2000, "unit": "nM"},
      {"measurement": "EC50", "setting": "L1210 [2]", "value": 2100, "unit": "nM"},
      {"measurement": "T/C", "setting": "Mus musculus [3]", "value": 122, "unit": "%"},
      {"measurement": "T/C", "setting": "Mus musculus [4]", "value": 173, "unit": "%"},
      {"measurement": "T/C", "setting": "Mus musculus [5]", "value": 132, "unit": "%"},
      {"measurement": "T/C", "setting": "Mus musculus [6]", "value": 155, "unit": "%"},
      {"measurement": "Augmentation", "setting": "Rattus norvegicus", "value": 7.5, "unit": "%"},
      {"measurement": "ΔTm", "setting": "Nucleic Acid", "value": 6.9, "unit": "°C"}
    ]},
    {"smiles": "COc1cccc2c1C(=O)c1c(O)c3c(c(O)c1C2=O)C[C@@](O)(C(=O)CO)C[C@@H]3O[C@H]1C[C@H](N)[C@H](O)[C@H](C)O1.Cl", "note": "[DOXORUBICIN HYDROCHLORIDE]", "values": [
      {"measurement": "EC50", "setting": "L1210 [1]", "value": 1500, "unit": "nM"},
      {"measurement": "EC50", "setting": "L1210 [2]", "value": 700, "unit": "nM"},
      {"measurement": "T/C", "setting": "Mus musculus [7]", "value": 123, "unit": "%"},
      {"measurement": "T/C", "setting": "Mus musculus [8]", "value": 130, "unit": "%"},
      {"measurement": "T/C", "setting": "Mus musculus [9]", "value": 144, "unit": "%"},
      {"measurement": "T/C", "setting": "Mus musculus [10]", "value": 162, "unit": "%"},
      {"measurement": "T/C", "setting": "Mus musculus [11]", "value": 125, "unit": "%"},
      {"measurement": "Augmentation", "setting": "Rattus norvegicus", "value": 100, "unit": "%"},
      {"measurement": "ΔTm", "setting": "Nucleic Acid", "value": 13.4, "unit": "°C"}
    ]},
    {"smiles": "COc1cccc2c1C(=O)c1c(O)c3c(c(O)c1C2=O)C[C@@](O)(C(C)=O)C[C@@H]3O[C@H]1C[C@H](N)[C@H](O)[C@H](C)O1.Cl", "note": "[DAUNORUBICIN HYDROCHLORIDE]", "values": [
      {"measurement": "EC50", "setting": "L1210 [1]", "value": 1000, "unit": "nM"},
      {"measurement": "EC50", "setting": "L1210 [2]", "value": 300, "unit": "nM"},
      {"measurement": "T/C", "setting": "Mus musculus [12]", "value": 126, "unit": "%"},
      {"measurement": "T/C", "setting": "Mus musculus [13]", "value": 129, "unit": "%"},
      {"measurement": "T/C", "setting": "Mus musculus [14]", "value": 123, "unit": "%"},
      {"measurement": "T/C", "setting": "Mus musculus [11]", "value": 123, "unit": "%"},
      {"measurement": "Augmentation", "setting": "Rattus norvegicus", "value": 109, "unit": "%"}
    ]},
    {"smiles": "COc1cccc2c1C(=N)c1c(O)c3c(c(O)c1C2=O)C[C@@](O)(C(C)=O)C[C@@H]3OC1CC(N)C(O)C(C)O1.Cl", "note": "(stereo partly specified)", "values": [
      {"measurement": "EC50", "setting": "L1210 [1]", "value": 1600, "unit": "nM"},
      {"measurement": "EC50", "setting": "L1210 [2]", "value": 1300, "unit": "nM"},
      {"measurement": "T/C", "setting": "Mus musculus [15]", "value": 161, "unit": "%"},
      {"measurement": "T/C", "setting": "Mus musculus [16]", "value": 186, "unit": "%"},
      {"measurement": "T/C", "setting": "Mus musculus [17]", "value": 124, "unit": "%"},
      {"measurement": "T/C", "setting": "Mus musculus [18]", "value": 180, "unit": "%"},
      {"measurement": "T/C", "setting": "Mus musculus [19]", "value": 157, "unit": "%"},
      {"measurement": "T/C", "setting": "Mus musculus [20]", "value": 126, "unit": "%"},
      {"measurement": "T/C", "setting": "Mus musculus [21]", "value": 126, "unit": "%"},
      {"measurement": "T/C", "setting": "Mus musculus [22]", "value": 137, "unit": "%"},
      {"measurement": "T/C", "setting": "Mus musculus [23]", "value": 116, "unit": "%"},
      {"measurement": "T/C", "setting": "Mus musculus [24]", "value": 140, "unit": "%"},
      {"measurement": "T/C", "setting": "Mus musculus [25]", "value": 150, "unit": "%"},
      {"measurement": "T/C", "setting": "Mus musculus [26]", "value": 177, "unit": "%"},
      {"measurement": "T/C", "setting": "Mus musculus [27]", "value": 130, "unit": "%"},
      {"measurement": "Augmentation", "setting": "Rattus norvegicus", "value": 8.2, "unit": "%"},
      {"measurement": "ΔTm", "setting": "Nucleic Acid", "value": 6.2, "unit": "°C"}
    ]}
  ]
}
